# In ChEMBL document CHEMBL5034042 (ACS Med Chem Lett, 2022):
# pEC50: −log10 of the molar value.
# Legend:
# [1] = target: T1, Trace amine-associated receptor 1 (Homo sapiens, UniProt Q96RJ0); assay: Agonist activity at recombinant human TAAR1 expressed in CHO-K1 cells assessed as increase in intracellular cAMP incubated for 30 mins by HTRF analysis; type: functional, cell-based
# T1 sequence (Q96RJ0 whole entry): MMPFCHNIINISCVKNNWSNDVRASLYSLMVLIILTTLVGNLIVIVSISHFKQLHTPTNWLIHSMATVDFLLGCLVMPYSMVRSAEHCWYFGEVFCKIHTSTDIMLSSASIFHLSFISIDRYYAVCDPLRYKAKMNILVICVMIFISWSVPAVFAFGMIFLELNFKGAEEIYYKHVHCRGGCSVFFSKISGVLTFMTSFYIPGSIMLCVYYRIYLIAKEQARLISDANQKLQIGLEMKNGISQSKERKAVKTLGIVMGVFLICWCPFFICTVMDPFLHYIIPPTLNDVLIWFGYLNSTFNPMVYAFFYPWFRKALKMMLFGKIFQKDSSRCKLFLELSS
# In short: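 Human TAAR1 agonism was measured in a single study under identical conditions.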
# [2] = target: T2, Trace amine-associated receptor 1 (Homo sapiens) (UniProt Q96RJ0); assay: Agonist activity at recombinant human TAAR1 expressed in CHO-K1 cells assessed as maximal increase in intracellular cAMP incubated for 30 mins by HTRF analysis relative to control; type: functional, cell-based; details: filed as agonist
# T2 sequence (whole entry): T1 sequence (Q96RJ0 whole entry)
# In short: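 Maximal response (Emax) is expressed relative to a p-tyramine control applied to each plate. Values were run in triplicate under identical conditions in a single study and are reported as mean ± SEM (n = 3).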
Compound,pEC50 [1],Emax [2]
COc1cc(CCN)ccc1O,6.51,101%
CNC[C@@H]1OCCc2sccc21,6.95,110%
NCCc1ccc(Oc2ccc(O)cc2)c(I)c1,6.65,105%
CNC[C@]1(C)OCCc2ccsc21,4.34,95%
NC[C@@H](O)c1ccc(O)cc1,5.39,108%
NCCc1c[nH]c2ccc(O)cc12 [SEROTONIN],4.45,75%
NC[C@@H]1OCCc2ccsc21,8.46,110%
CNC[C@H](O)c1ccc(O)cc1,5.33,113%
NCCc1ccccc1 [PHENETHYLAMINE],7.82,111%
CNCC1OCCc2cscc21 (configuration not stated),6.54,112%
NCCc1c[nH]c2ccccc12 [TRYPTAMINE],5.66,102%
NCCc1cccs1,8.08,113%
NCC(O)c1ccc(O)c(O)c1 (configuration not stated),4.91,99%
NCCc1ccc(O)cc1 [TYRAMINE],7.12,111%
NCCc1ccsc1,7.60,112%
NCCc1ccc(O)c(O)c1,,97%
NCCc1cccc(O)c1,6.47,109%
NCC1OCCCc2ccsc21 (racemic),7.19,111%
c1cc2c(s1)[C@H](CN1CCCC1)OCC2,5.14,113%
NC[C@H](O)c1ccc(O)cc1,5.80,116%
CN(C)C[C@@H]1OCCc2ccsc21,6.69,112%
NCC[C@@H]1OCCc2ccsc21,6.63,105%
CNCCc1ccccc1,6.82,111%
CNCC1OCCCc2ccsc21 (racemic),6.49,113%
